Sampled rows, rich in hits. Any-hit rate of the full collection: about 3.1%.
OX1R antag-1 = OX1R (human) antagonism | O43613 | inhibition, % at 6.6 µM | hit rate 1.8% among 330,000 | OX1R-expressing cells, FRET antagonist read-out; in the data active = inhibition mostly above about 38%, no sharp cut-off; inactive = mostly below about 40%;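 also: 0% = agonist challenge alone and 100% = reference antagonist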
CHO parental Ca = signal in parental CHO cells, OX1R antagonist counter-screen; parental CHO-K1, ATP-induced calcium, Fluo-8 fluorescence; inhibition, % at 5.6 µM; hit rate 0.63% among 330,000; AID 463079;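 active = inhibition above that plate's mean sample inhibition plus 3 SD, cut at about 26% in these data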;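 also: 0% = ATP-challenged DMSO wells and 100% = DMSO wells without ATP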
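Test system: untransfected parental CHO cell line. Compound: one dose, 5.6 µM nominal. Detection: intracellular calcium via Fluo-8 no-wash fluorescent dye. Measure: % inhibition. Benchmarks: ATP-challenged DMSO wells low, unchallenged DMSO wells high.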
GPR7 antag = human neuropeptides B/W receptor 1 antagonism | inhibition, % at 4.4 µM | GPR7-expressing cells, fluorescence antagonist assay | hit rate 1.1% among 290,000 | AID 1861; in the data active = inhibition above about 16%, passing the limit was not always enough;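 also: cells stimulated with the agonist NPW; 0% = agonist with vehicle and 100% = vehicle without agonist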
Target sequence (P48145 whole entry, looked up): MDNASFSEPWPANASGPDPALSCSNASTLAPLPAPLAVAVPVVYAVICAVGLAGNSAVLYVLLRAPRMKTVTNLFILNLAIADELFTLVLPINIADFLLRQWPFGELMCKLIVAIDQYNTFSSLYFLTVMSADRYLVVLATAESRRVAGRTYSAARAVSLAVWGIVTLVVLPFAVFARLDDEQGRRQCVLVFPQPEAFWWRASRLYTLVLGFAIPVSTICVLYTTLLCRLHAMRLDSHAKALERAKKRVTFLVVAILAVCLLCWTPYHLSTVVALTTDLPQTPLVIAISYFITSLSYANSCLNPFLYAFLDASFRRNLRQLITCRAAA
GalR3 antagonist = human GalR3 antagonism | HEK293 GalR3-CNG cAMP membrane potential fluorescence; galR3 body fused to GalR1 C-terminus | inhibition, % at 3 µM | hit rate 0.44% among 360,000 | AID 651719;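 active = inhibition above the screen-wide average plus 3 SD, cut at about 13% in these data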;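 also: forskolin and galanin both at EC90 stimulate the cells; cAMP rise reported by CNG channel membrane potential dye signal; 0% = forskolin plus galanin with DMSO and 100% = forskolin alone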
Target sequence (O60755 1-299 limits assumed): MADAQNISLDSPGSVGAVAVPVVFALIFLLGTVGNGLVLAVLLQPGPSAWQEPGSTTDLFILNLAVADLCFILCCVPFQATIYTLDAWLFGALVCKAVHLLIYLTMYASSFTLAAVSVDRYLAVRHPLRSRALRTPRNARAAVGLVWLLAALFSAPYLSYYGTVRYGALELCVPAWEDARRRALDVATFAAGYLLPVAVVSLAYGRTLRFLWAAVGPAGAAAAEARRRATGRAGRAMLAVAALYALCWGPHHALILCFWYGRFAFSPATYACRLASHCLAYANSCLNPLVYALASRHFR
OX1R antag-2 = human HCRTR1 antagonism | O43613 | CHO/OX1R cells, Fluo-8 calcium fluorescence, orexin A | inhibition, % at 5 µM | hit rate 0.43% among 330,000;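 active = inhibition above its plate's threshold, mean inhibition of all tested compounds on the plate plus 3 SD, cut at about 37% in these data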;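 also: 0% = orexin A challenge wells and 100% = SB-334867-A antagonist wells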
GPR7 antag cf = confirmation of human GPR7 antagonists. shares compounds with GPR7 antag. GPR7-expressing cells, calcium fluorescence antagonist mode. inhibition, % at 4.4 µM. hit rate 52% among 2,400. AID 1952; in the data active = inhibition above about 24%;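 also: stimulated with the GPR7 agonist NPW; 0% = agonist plus vehicle and 100% = vehicle alone without agonist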
MCHR1 antag = antagonizes human MCHR1, a GPR7 antagonist counter-screen. shares compounds with GPR7 antag. MCHR1-expressing cells, fluorescence antagonist assay. inhibition, % at 4.4 µM. hit rate 62% among 2,400. AID 2148; in the data active = inhibition above about 22%;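 also: 0% = vehicle with agonist and 100% = vehicle without agonist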
OX1R Fluo8 conf = confirmation of human orexin 1 receptor antagonists; shares compounds with OX1R antag-2; CHO/OX1R cells, orexin A calcium Fluo-8 fluorescence; inhibition, % at 5 µM; hit rate 38% among 1,100; in the data active = inhibition above about 29%;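 also: 0% = agonist challenge alone and 100% = reference antagonist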
CHO Ca counter = counter-screen for OX1R antagonists: effect in parental CHO cells | inhibition, % at 5.6 µM | parental CHO-K1, ATP-induced calcium, Fluo-8 fluorescence | hit rate 9.3% among 1,100 | shares compounds with OX1R antag-2;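 active = inhibition above a per-plate limit, the mean inhibition of that plate's test compounds plus 3 SD, cut at about 25% in these data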;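 also: 0% = ATP challenge with DMSO and 100% = DMSO without ATP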
GalR3 antag conf = confirmation of human galanin receptor 3 antagonists | shares compounds with GalR3 antagonist | HEK293 GalR3 CNG cAMP biosensor, membrane potential fluorescence; galR3 fused to GalR1 carboxy tail; challenged with forskolin and galanin at EC90 | inhibition, % at 3 µM | hit rate 59% among 1,600 | AID 652245;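 active = inhibition above the primary screen's cutoff, the mean inhibition of all screened compounds plus 3 SD, cut at about 13% in these data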;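 also: 0% = forskolin plus galanin and 100% = forskolin alone with DMSO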
CNG parental = counter-screen for GalR3 antagonists: nonspecific agonists in parental HEK-CNG cells | HEK293-CNG parental cells, cAMP membrane potential fluorescence; normalised: DMSO wells 0%, forskolin wells 100% | AID 652268 | hit rate 10% among 1,600 | shares compounds with GalR3 antagonist | activation, % at 3 µM; in the data active = activation above about 1.3%
Numbers without * were called inactive; . = no result shown.

SMILES	OX1R antag-1	CHO parental Ca	GPR7 antag	GalR3 antagonist	OX1R antag-2	OX1R Fluo8 conf	CHO Ca counter	others
CCc1ccc(CN(C)C(=O)c2cc(COc3cccc4cnccc34)on2)cc1	35	67*	38*	14*	51*	.	.	GPR7 antag cf=23;MCHR1 antag=46*;GalR3 antag conf=84*;CNG parental=1
O=C(CSc1nnc(NC(=O)C2CCC2)s1)Nc1ccccc1Br	31	1	-8	12	-9	.	.
O=C(Nc1nc(-c2ccccc2)cs1)c1ccccc1NS(=O)(=O)c1ccc(F)cc1	94*	57*	24*	17*	64*	.	.	GPR7 antag cf=42*;MCHR1 antag=60*;GalR3 antag conf=77*;CNG parental=-1
CCOc1ccccc1NC(=O)CN(c1nccs1)S(=O)(=O)c1ccc(N)cc1	72	-18	-1	-5	28	30*	-15
O=C(NCc1cccc(C(F)(F)F)c1)c1csc([C@@H]2O[C@H](CO)[C@H](O)[C@H](O)[C@H]2O)n1	.	.	.	-6	.	.	.
Cc1ccc(N=C2NC(=O)/C(=C/c3cccn3C)S2)cc1	17	-16	-5	-4	21	.	.
O=S1OC(c2ccccc2)c2cc(Cl)ccc21 (centres undefined)	22	-16	.	1	-15	.	.
CSc1cccc(NC(=O)C2CCN(S(=O)(=O)c3ccc4c(c3)NC(=O)CO4)CC2)c1	38	-14	15	3	-24	.	.
COc1ccc(NC(=O)C(=O)NNC(=O)c2ccc(Cl)cc2Cl)cc1	4	6	5	-7	-17	.	.
CCOc1ccc(NC2=CC(=O)C(=O)c3ccccc32)cc1	.	.	.	-4	.	.	.
CCOC(=O)C1(C)CCCCCN1C(=O)c1ccc(C(F)(F)F)nc1C (centres undefined)	.	.	.	-4	.	.	.
CN1C(=O)C2C3c4ccccc4C(c4ccccc43)[C@@H]2C1=O (some centres undefined)	9	-3	0	-5	-18	.	.
Cc1ccc([C@H]2C(C(=O)O)=CC[C@@H](c3ccc(Cl)cc3)N2S(=O)(=O)c2ccccc2C)cc1	31	-12	.	.	21	.	.
CCOC(=O)c1oc2ccc(S(=O)(=O)Nc3ccc4c(c3)n(C)c(=O)n4C)cc2c1C	25	17	-22	-2	47*	-6	3
Cc1ccc(C(C#N)c2ccc(C(=O)c3ccc(F)cc3)cc2)cc1 (centres undefined)	43	29	2	2	33	1	9
CCCCn1c(=N)n(CC(=O)c2ccc(Br)s2)c2ccccc21	9	-1	7	-4	-18	.	.
Cn1c(N)c(C(=O)CSc2nn(-c3ccc(F)cc3)c(=S)s2)c(=O)n(C)c1=O	10	-11	.	-9	2	.	.
CCCCOc1ccc(S(=O)(=O)N2CCCCCC2)cc1	-1	5	7	-6	42	-14	13
Cc1ccn2c(NCc3ccccc3)c(-c3cccc(SC4CCCCC4)c3)nc2c1	32	15	.	-1	56	18	-4
CCC[C@@H](NS(=O)(=O)c1ccc(C)cc1)C(=O)Oc1ccc2c3c(c(=O)oc2c1)CCC3	6	24	-10	-2	23	39*	-21
CC(C)=CCOc1c2ccoc2c(OCC=C(C)C)c2oc(=O)ccc12	13	-4	.	0	54*	5	53*
O=C(NC(=S)N1CCCCC1CO)c1cc(Br)ccc1Cl (centres undefined)	.	.	.	-5	.	.	.
CN(Cc1ccccc1)C(=O)COC(=O)c1cc(NS(=O)(=O)c2cccs2)ccc1O	58	18	12	-9	44*	31*	26*
CCN1/C(=C/c2ccc3cc(C)ccc3[n+]2CC)Sc2cc(C)c(C)cc21	.	.	28*	51*	.	.	.	GPR7 antag cf=30*;MCHR1 antag=14;GalR3 antag conf=58*;CNG parental=9.7*
Fc1ccc2c(c1)Sc1ccc(Cl)cc1CC2N1CCN(CCC2OCCO2)CC1 (centres undefined)	6	16	.	-9	38	8	-2
SMILES	OX1R antag-1	CHO parental Ca	GPR7 antag	GalR3 antagonist	OX1R antag-2	OX1R Fluo8 conf	CHO Ca counter	others
COc1ccc(NS(=O)(=O)c2ccc(SC)cc2)cc1	7	1	12	-4	57*	2	5
O=c1cc(CN2CC(O)Cc3ccc4ccccc4c32)nc2sccn12 (centres undefined)	47	-12	-5	-5	71*	57*	-6
COC(=O)COc1ccc(-c2ccccc2)cc1C=O	7	2	31*	17*	10	.	.	GPR7 antag cf=17;MCHR1 antag=38*;GalR3 antag conf=4;CNG parental=1
O=C(CSc1ncc(-c2ccc(F)cc2)n1Cc1ccco1)Nc1nccs1	46	12	-1	-5	22	16	-9
CCCCC1(Br)C(=O)N(c2ccccc2)N(c2ccccc2)C1=O	13	-19	.	-3	-8	.	.
CC(=O)Oc1cccc(NC(=O)c2cccc(C(=O)Nc3cccc(OC(C)=O)c3)c2)c1	3	-9	10	-7	52*	14	-2
COc1ccc(C(=O)NNC(=O)C(=O)Nc2cccc3ccccc23)cc1	2	7	-5	-1	26	-1	-5
CCCCNC(=O)Cn1cnc2sc(C)c(S(=O)(=O)N3CCN(c4ncccn4)CC3)c2c1=O	12	4	-1	11	-22	.	.
O=C(O)c1ccc(/C=N\Nc2ccc(S(=O)(=O)N3CCOCC3)cc2[N+](=O)[O-])cc1	8	-11	-2	0	-7	.	.
Cc1cc2nc(SCC(=O)N(C)C)c3c(c2cc1C)CCCC3	37	-21	18	-7	-3	.	.
CCOc1cc(CNc2ccc3[nH]c(=O)[nH]c3c2)ccc1OCC(=O)NC(C)(C)C	30	1	-2	1	-8	.	.
CC(C)(C)c1ccc(OCCSc2nc3ccccc3n2CC(=O)O)cc1	4	0	-3	-10	-2	.	.
COc1ccc(S(=O)(=O)NCC(=O)N(CC(=O)NCC2CCCO2)Cc2ccccc2)cc1 (centres undefined)	1	-16	-5	-9	-8	.	.
CCc1nn(CC(=O)N2CCN(c3ccc(OC)cc3)CC2)c(=O)c2cc3occc3n12	0	-29	-8	-10	-27	.	.
CCNCC(=O)N1c2ccccc2CCc2ccc(NC(=O)OCC)cc21	9	-25	-1	.	-24	.	.

Screens: PubChem BioAssay, The Scripps Research Institute Molecular Screening Center
